This note sets out measurements from ChEMBL document CHEMBL4513216, “Probing the Open Global Health Chemical Diversity Library for Multistage-Active Starting Points for Next-Generation Antimalarials” (ACS Infect Dis, 2020).

A short description of this data set: Toxicity liver stage against HepG2, at 10uM. Type of data set: cell-based. Details: test concentration 10 uM, cell line HepG2-A16-CD81EGFP. The following applies: human, HepG2-A16-CD81EGFP cells; read-out: INHIBITION
In outline: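 Uninfected HepG2-A16-CD81EGFP cells, 3 × 10^3 per well, 1536-well, plated on prespotted compound at 10 μM final, parasite-free screening media added to match infected plates; puromycin 10 μM positive, DMSO 0.5% negative; run in parallel with 48 h PbLuc assay at 37 °C, 5% CO2; viability by CellTiter-Glo luminescence, normalized to controls.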
With `CCn1cnnc1CN(C)C(=O)C1CCC(=O)N(CC2CCCCC2)C1` (configuration not stated), the cytotoxicity at 10 µM is -1.33%.
The result for `CN(CC(=O)NCCc1ccccn1)C(=O)c1cccs1` reads 2.26%; that for `CC1=C[C@@H](CN2CCN(C)CC2)[C@H](C(C)C)C[C@H]1Cc1nnc(C)o1`, -0.39%; that for `CCS(=O)(=O)N1CCC(c2nnc(C3CC3)o2)CC1`, -10.7%.
For `Cc1cnc(N2C[C@@H]3[C@@H](C2)OCC(=O)N3C)nc1`, the cytotoxicity at 10 µM was -3.4%.
The result for `CCOc1cccc(CNc2ccccc2C(=O)OC)c1O` reads 6.69%; that for `CC(C)c1nnc2ccc(N3CCC(C(N)=O)CC3)nn12`, 8.63%.
The value for `CCn1cc(NC(=O)C(C)n2ncc(Cl)c2C)c(C(=O)NCC(C)C)n1` (configuration not stated) was 0.557%; that for `C=CNC(=O)c1nnc2ccc(N3CCOCC3)cc2n1` was 8.85%; that for `CNC(=O)C1(C)CN(S(=O)(=O)c2cccc(OC)c2)CCO1` (configuration not stated) was -1.43%.
Take `CN(C)C(=O)c1cncnc1-c1ccc(CNC(=O)C2CC2)cc1`: the cytotoxicity at 10 µM came to 2.33%.
As for `Cc1c(C(=O)N2CCC(C(=O)c3nc4ccccc4s3)CC2)cnn1C`, the cytotoxicity at 10 µM is 6.32%.
Consider `CCCC1c2cccn2CCN1C(=O)Cn1cnc2sc(C)cc2c1=O` (configuration not stated), for which the cytotoxicity at 10 µM was -0.35%.
The value for `COc1ccc(CC(=O)N2CCN(Cc3ccco3)C[C@H]2C)cc1OC` was 1.02%; that for `Nc1nccnc1C1CN(C(=O)c2ccc3c(c2)OCO3)CCO1` (configuration not stated) was -23.7%.
The result for `NC(=O)CN1CCOCC(Cc2ccccc2Cl)C1` (configuration not stated) reads 3.18%; that for `CCc1nnc(Nc2cccc(C3CCN(C(=O)CO)CC3)n2)s1`, -3.86%; that for `O=c1[nH]c(-c2ccccn2)nc2c1CCN(Cc1cccc(O)c1)C2`, -17.6%.
The result for `O=C(C1CCCC1)N1CC2(CCNC2)OCc2ccccc21` (configuration not stated) reads 8.9%; that for `COc1ccccc1CN1CCCC2(Cc3ccccc3CNC2=O)C1` (configuration not stated), 6.2%; that for `CC(=O)N1CCCN(C(=O)NC(C)c2ccc(C)o2)CC1` (configuration not stated), 2.72%.
Take `COC(=O)C(C)CN(C)S(=O)(=O)c1c(Br)cc2[nH]c(=O)oc2c1Cl` (configuration not stated): the cytotoxicity at 10 µM is 8.73%.
Take `CC1c2cc(F)ccc2CCN1CCS(=O)(=O)C(C)C` (configuration not stated): the cytotoxicity at 10 µM was 2.72%.
On to `Cc1cc(C)c(C(=O)N(C)CCN(C)C(=O)OC(C)(C)C)[nH]1`, for which the cytotoxicity at 10 µM was found to be 3.87%.
The value for `CC(CNC(=O)N(C)Cc1ccco1)N1CCc2sccc2C1` (configuration not stated) was -13.7%; that for `Cc1csc(C(C)(C)NCC(=O)N(C)Cc2ccc(C)o2)n1` was -1.12%; that for `CCc1nnc(C(C)N2CCC(NC(=O)C3CCCCC3)CC2)o1` (configuration not stated) was -8.35%.
Consider `Cc1nc(CN(C)S(=O)(=O)c2ccccc2C(F)(F)F)no1`, for which the cytotoxicity at 10 µM is -3.03%.
`CCc1nnsc1C(=O)NCC1CN(CC(C)C)CCO1` (configuration not stated): the cytotoxicity at 10 µM was 0.537%.
In the case of `CCC(=O)NCC(=O)Nc1ncc(I)cc1C`, the cytotoxicity at 10 µM was determined as 5.4%.
The result for `O=C(NCc1ccccc1CN1CCCC1=O)Nc1nccs1` reads 9.66%; that for `CCOC(C)c1nc(CN2CCC(C3OCCO3)CC2)cs1` (configuration not stated), -1.91%.
The value for `CC(=O)N1CCN(C(=O)CN2CCN(c3cccc(C)c3)CC2)CC1` was -1.75%.
On to `Cc1cc(NC(=O)C(C)Nc2cccc(COCc3ccco3)c2)no1` (configuration not stated), for which the cytotoxicity at 10 µM is -1.42%.
For `COCCn1cc(NC(=O)NCC(C)N2CCOCC2)cn1` (configuration not stated), the cytotoxicity at 10 µM was 1.18%.
On to `Cc1noc(C)c1CN(C)C(=O)c1ccc2c(c1O)OC(C)(C)C2`, for which the cytotoxicity at 10 µM is -2.92%.
As for `CCOCCCC(=O)NS(=O)(=O)c1ccc(C)s1`, the cytotoxicity at 10 µM is 10%.
The value for `O=C1C(Sc2nnnn2C2CC2)CCN1c1ccccc1Cl` (configuration not stated) was 2.4%; that for `Cc1ccc(-c2ncc(CNc3cnccc3CO)s2)o1` was -10.9%.
The value for `CCc1nc(C2CCCN2Cc2ncc(C)c(OC)c2C)no1` (configuration not stated) was 3.3%; that for `COc1ccc(NC(=O)N2CCCCC2c2ncc[nH]2)cc1` (configuration not stated) was 10.4%.
The result for `Cc1ccc(OCCNC(=O)C2CCOCC2)c(C)c1` reads 16.4%; that for `Cc1cc(C)n(CC2CCCCN2CC(=O)Nc2nncs2)n1` (configuration not stated), -4.25%.
For `COCCn1ccc(NC(=O)Nc2ccc(C(N)=O)c(F)c2)n1`, the cytotoxicity at 10 µM amounted to 2.63%.
`COCc1cnc2n1CCN(C(=O)c1cnc3ccccc3c1)C2C` (configuration not stated): the cytotoxicity at 10 µM was -110%.
The value for `CN1CCC2(CC1)OC(C(=O)NCc1cccnc1)Cn1ccnc12` (configuration not stated) was -87.3%; that for `Cc1[nH]c(-c2ccccc2)nc1C(=O)N1CCC(O)(CO)CC1` was 1.1%; that for `Cn1ccnc1CN1CCc2ncnc(N3CCCC(C#N)C3)c2CC1` (configuration not stated) was -5.1%.
The value for `Cc1cc2nc(C(C)C)cc(N3CCC(O)CC3)n2n1` was -8.63%.
Consider `O=C(CCN1CCCCO1)NC1CCCN(CC2CCCCC2)C1` (configuration not stated), for which the cytotoxicity at 10 µM was 4.21%.
On to `OCC1(Cc2cccc(Cl)c2)CCCN(c2ncccn2)C1` (configuration not stated), for which the cytotoxicity at 10 µM worked out at 0.668%.
The value for `CC1(c2ccccc2)CCC(=O)N(CCN2CCOC2=O)C1` (configuration not stated) was 3.37%; that for `Cc1cccnc1CCNC(=O)[C@@]12CNC[C@@H]1CN(S(C)(=O)=O)C2` was -0.973%; that for `COc1ccc(CN2CCC3(CCCNC3)C2)cc1Cn1cccn1` (configuration not stated) was -10.1%.
For `CC(=O)Nc1ccc2nc(CN(C)Cc3snnc3C)ccc2c1`, the cytotoxicity at 10 µM is -12.8%.
On to `CCc1cc(N2CCC(NCCc3ccccc3F)CC2)nc(C)n1`, for which the cytotoxicity at 10 µM amounted to 7.33%.
The value for `CCC(CO)N(Cc1ccccn1)C(=O)c1ncccc1C` (configuration not stated) was 3.42%.
The result for `COc1ccc(OC2CCN(C(=O)C(C)Cn3cccn3)CC2)cc1` (configuration not stated) reads 5.43%; that for `Cc1ccccc1C(=O)N1CC[C@@H](N2CCC(O)CC2)[C@H](O)C1`, 2.94%.
The value for `CCC(C(=O)NCc1ccncc1)N(c1ccc(F)cc1)S(C)(=O)=O` (configuration not stated) was -5.48%.
In the case of `CSc1nccc(N2CCN(C)C3(CCC(=O)N(CC4CC4)CC3)C2)n1` (configuration not stated), the cytotoxicity at 10 µM is 5.6%.
Consider `Cc1nccn1-c1cccc(C2CCCN(C3CCCCC3)C2)n1` (configuration not stated), for which the cytotoxicity at 10 µM was -2.65%.
The value for `c1cnn(CC2CCCN2Cc2nc(C3CC3)no2)c1` (configuration not stated) was 1.61%; that for `Cc1csc(CNC(=O)N2CCN(Cc3cc(C)on3)CC2)n1` was -5.49%.
As for `O=C(NCCn1cccn1)c1ccn(-c2cccc(F)c2)n1`, the cytotoxicity at 10 µM is -4.58%.
Take `Cc1nc(CNC(=O)NCC(O)c2ccccc2)cs1` (configuration not stated): the cytotoxicity at 10 µM was determined as 0.682%.
As to `Cc1nc(CN2CCCC(NCc3ccc(C(N)=O)cc3)C2)no1` (configuration not stated), the cytotoxicity at 10 µM was -9.47%.
`CN(C)c1ncccc1CNS(=O)(=O)c1ccc(F)c(F)c1`: the cytotoxicity at 10 µM is -7.18%.
The value for `Cc1nc(CN2CCC(N3CCN(C)C3=O)CC2)no1` was -22%; that for `Cc1ccc(S(=O)(=O)NC(=O)COc2cccc(C(N)=O)c2)s1` was -12.7%; that for `N#Cc1ccc(OCCN2CCn3c(nnc3C3CC3)C2)cc1` was -3.75%.
Turning to `OC(CNCCn1cccn1)c1cccc(Br)c1` (configuration not stated), the cytotoxicity at 10 µM is -5.98%.
The value for `Cc1cnn(CC2CN(CC(=O)Nc3ccncc3)CCO2)c1` (configuration not stated) was -3.75%; that for `COc1c(C2CCCN2Cc2nc(C)c(C)o2)c(C)nn1C` (configuration not stated) was -2%.
For the compound `CC(C)(C)c1nc(CN(Cc2cccs2)CC2CCCO2)no1` (configuration not stated), the cytotoxicity at 10 µM was -10%.
As for `CC(C)N1CCN(C(=O)Cc2csc(-c3ccco3)n2)CC1`, the cytotoxicity at 10 µM is -2.93%.
Take `CN(C)CC(=O)N1CCN(C(=O)c2cccc3[nH]ncc23)CC1`: the cytotoxicity at 10 µM was -11.6%.
Take `CCN(Cc1cccc(F)c1)Cn1nc(C)c2c(C)onc2c1=O`: the cytotoxicity at 10 µM is -3.54%.
Turning to `CSCc1ccc(C(=O)N2CCN(CC(C)O)CC2)cc1` (configuration not stated), the cytotoxicity at 10 µM is -6.23%.
On to `CCN(Cc1ccc2c(c1)OCCO2)C(=O)NCc1nncn1CC`, for which the cytotoxicity at 10 µM is -4.35%.
For `CCn1cc(NC(=O)C2CCN(CC(=O)N3CCOCC3)CC2)cn1`, the cytotoxicity at 10 µM is -3.46%.
For the compound `Cc1ccc(-c2nc(CCNC(=O)CCN3CCOC3=O)co2)cc1`, the cytotoxicity at 10 µM was 2.33%.
The result for `CC(NC(=O)N1CCC(OCc2ccccc2)CC1)c1nncn1C` (configuration not stated) reads -1.49%.
As to `COCc1nc(C(=O)N2CCCC2c2noc(C(C)C)n2)cs1` (configuration not stated), the cytotoxicity at 10 µM was found to be 0.866%.
The value for `CC(CNCc1ccc(Cl)cc1)Oc1ccccn1` (configuration not stated) was 5.01%.
Take `O=C(NCc1ccco1)[C@@H]1CCO[C@@H]2CCN(C3CCOCC3)C[C@H]21`: the cytotoxicity at 10 µM was -74.9%.
The value for `CCCS(=O)(=O)N1CCOC2(CCCN(c3ccccn3)C2)C1` (configuration not stated) was 4.23%; that for `Cc1nc(CO[C@@H]2CN(Cc3cccnc3)[C@@H]3COC[C@@H]32)cs1` was 5.05%; that for `CCN1CCC(CNCc2c[nH]nc2C(C)(C)C)C1` (configuration not stated) was -7.77%.
As for `Fc1ccc(CN2C[C@@H]3OCCN(CCN4CCCC4)[C@@H]3C2)cc1`, the cytotoxicity at 10 µM was -3.58%.
The result for `Cc1ccc(CN2CCOC3(COCCN(S(C)(=O)=O)C3)C2)s1` (configuration not stated) reads 10.8%; that for `Cc1ncsc1CN1CC[C@H]2OCC[C@@]2(C(=O)NC(C)C)C1`, 9.38%; that for `Cc1nc(CN2C[C@@H]3CN(C(=O)NC(C)C)C[C@@H]3C2=O)cs1`, -76.2%.
The value for `Cc1ccsc1C(=O)N1Cc2ncn(C)c2C(COCC2CC2)C1` (configuration not stated) was 6.76%.
For `O=C(C1CCOC1)N1CCN(CCn2cccn2)c2ncccc2C1` (configuration not stated), the cytotoxicity at 10 µM was -104%.
The value for `CN(C)CCOCC1CN(Cc2ccsc2)Cc2ccnn2C1` (configuration not stated) was 3.01%; that for `CC(C)(C)c1cc(CN2C[C@@H]3CC[C@H]2CN(Cc2cscn2)C3)n[nH]1` was 5.13%.
